Test results taken from PubChem BioAssay.
Results filed as inconclusive are left out. Active and inactive are the calls of the source.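 Rule for the calls, unless noted: active = viability increase at or above a cutoff of the median across tested compounds plus 3 SD (cut at about 8.5% in these data, passing the limit was not always enough); inconclusive = some gains above the cutoff, reason not given; inactive = the rest.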

Key:
[1] = S. cerevisiae growth inhibition in permissive medium (OD615), pilot counter-assay for S. cerevisiae lifespan shortening project, permissive growth control (AID 705;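 active = growth inhibition above 25% in both replicates, a cutoff set 3 SD above the mean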); conditions: OD615, 24 h, at 10 µM, hits give high values
In short: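 assay system = Saccharomyces cerevisiae strain carrying genetically modified DeaD replicative-lifespan system | medium = SC raffinose/galactose permissive medium | dosing = 10 µM single dose, 0.25% DMSO | schedule = 24 h compound exposure at 30 °C after 4 h pre-growth | measured by = OD at 615 nm | read-out basis = growth inhibition from lowered OD615 after 24 h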

[2] = S. cerevisiae growth inhibition in restrictive medium, OD615, pilot screen, restrictive growth control, yeast lifespan reduction project (AID 706;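 active = growth inhibition above a set limit, 3 SD over mean compound inhibition, in both replicates, cut at about 43% in these data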;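 note: modified DeaD lifespan yeast strain shifted to restrictive glucose medium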); conditions: OD615, 48 h, at 10 µM, hits give high values
In short: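 Buffer or medium: CSMM-D glucose medium. Material: genetically modified Saccharomyces cerevisiae, DeaD replicative lifespan assay strain. Times: 48 h compound exposure at 30 °C. Measured by: optical density at 615 nm.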

[3] = doxorubicin toxicity protection in MRP-1 cells – H69AR cells, CellTiter-Glo, duplicate, MRP-1 activator project, pilot screen (AID 807); conditions: H69AR viability with doxorubicin, CellTiter-Glo luminescence; at 10 µM; hits give high values;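 note: compound pretreatment 18-22 h then 72 h combined with doxorubicin; 0% = doxorubicin alone and 100% = vehicle without doxorubicin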
[4] = viability of HCT116 without oncogenic beta-catenin – human colon tumor cells, pilot screen (AID 823;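 active = cell viability at or below a set limit in both duplicate runs, the limit being the all-compound median minus 4 SD, cut at about 23% in these data, passing the limit was not always enough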;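 note: 0% = wells killed by 20 µM Hyamine and 100% = untreated DMSO cell wells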); conditions: HCT116 beta-catenin knockout viability, CellTiter-Glo, 60 h; at 10 µM; hits give low values
[5] = viability of PTEN-null HCT116 cells – cell-based, HCT116 clonal line, CellTiter-Glo, pilot screen (AID 824;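 active = viability at or below 27.92% in each of two runs, the all-compound median minus 4 SD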;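 note: 0% = 20 µM Hyamine control and 100% = vehicle cell control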); conditions: HCT116 PTEN-deleted viability, 60 h, at 10 µM, hits give low values
[6] = RAM pathway blockade in budding yeast – dse1pr::URA3 reporter, 5-FOA selection, pilot screen (AID 869;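 active = inhibition over a set limit, the all-compound mean plus 3 SD, in both replicate runs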;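 note: 0% = DMSO wells with no growth and 100% = 10 µM 1-NA-PP1 with full growth; RAM network block rescues cells from 5-FOA so hits raise OD615 growth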); conditions: S. cerevisiae dse1pr::URA3 5-FOA growth, OD615, 2 d; at 10 µM; hits give high values; strain carries analog-sensitive mutant Cbk1 kinase
[7] = RAM signaling pathway blockade in yeast – S. cerevisiae, Pdr1DBD-CYC8 efflux-inhibited sensitized strain, primary screen (AID 1298;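 active = RAM network inhibition above 8.4% in each of two replicates, 3 SD over the compound average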;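 note: 0% = DMSO untreated cells without growth and 100% = 10 µM 1-NA-PP1 full growth; higher means more yeast growth rescued from 5-FOA killing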); conditions: S. cerevisiae cbk1-as DSE1-URA3 strain, 5-FOA growth OD615, 2 d; at 50 µM; hits give high values

Cc1ccc(S(=O)(=O)N2CCN(Cc3ccccc3C(F)(F)F)CC2)cc1
inactive: growth inhibition [1] -12.5% | growth inhibition [2] -27.7% | viability increase [3] -1.45% | viability [4] 78% | viability [5] 82.8% | inhibition [6] 0.92% | RAM network inhibition [7] 3.06%

CCCCC(CC)CNC(=O)c1cccs1 (stereo not drawn)
inactive: growth inhibition [1] 6.58% | growth inhibition [2] 13.6% | viability increase [3] 0.39% | viability [4] 79.2% | viability [5] 85.8% | inhibition [6] -0.705% | RAM network inhibition [7] -1.28%

COc1ccc(Cn2c(=O)[nH]c3cc(C(=O)NCCCN4CCCC4=O)ccc3c2=O)cc1
inactive: growth inhibition [1] -17.7% | growth inhibition [2] -12.3% | viability increase [3] 0.19% | viability [4] 91.6% | viability [5] 90.4% | inhibition [6] 0.92% | RAM network inhibition [7] 1.36%

CC(=O)N1c2ccccc2N(Cc2ccc(C)cc2C)C(=O)C1(C)C
active: viability [4] 16% | viability [5] 20.7%
inactive: growth inhibition [1] -6.6% | growth inhibition [2] 5.81% | viability increase [3] -6.55% | inhibition [6] 1.14% | RAM network inhibition [7] 9.4%

O=C(C1COc2ccccc2O1)N1CCn2c(nc3ccccc32)C1 (stereo not drawn)
inactive: growth inhibition [1] -13.1% | growth inhibition [2] -3.57% | viability increase [3] -2.64% | viability [4] 106% | viability [5] 92% | inhibition [6] 1.85% | RAM network inhibition [7] 4.61%

CCOC(=O)C1=C(C)NC(=O)CC1c1cc2c(cc1Br)OCO2 (stereo not drawn)
inactive: growth inhibition [1] 1.83% | growth inhibition [2] -5.8% | viability increase [3] -4.4% | viability [4] 96.6% | viability [5] 90.6% | inhibition [6] 1.44% | RAM network inhibition [7] 6.81%

COc1ccc(NC(=O)Nc2nnc(N3CCC(C)CC3)s2)cc1OC
inactive: growth inhibition [1] -8.13% | growth inhibition [2] -23% | viability increase [3] -4.49% | viability [4] 107% | viability [5] 98.1% | inhibition [6] 1.59% | RAM network inhibition [7] 1.42%

CCOC(=O)c1c(C)n(C)c2ccc(OCC(N)=O)cc12
inactive: growth inhibition [1] -3.96% | growth inhibition [2] -11% | viability increase [3] -4.45% | viability [4] 100% | viability [5] 99.3% | inhibition [6] 1.96% | RAM network inhibition [7] 6.79%

Cn1c(=O)oc2cc(S(=O)(=O)N3CCCC(C(=O)Nc4ccc5c(c4)OCCO5)C3)ccc21 (stereo not drawn)
inactive: growth inhibition [1] -0.19% | growth inhibition [2] -4.89% | viability increase [3] -1.81% | viability [4] 89.5% | viability [5] 90% | inhibition [6] 1.42% | RAM network inhibition [7] 1.66%

Cc1sc2nc(SCC(=O)N(CCO)CCO)n(C3CCCCC3)c(=O)c2c1C
inactive: growth inhibition [1] -10.3% | growth inhibition [2] 0.44% | viability increase [3] -2.54% | viability [4] 99% | viability [5] 104% | inhibition [6] 2.33% | RAM network inhibition [7] 10.7%

CCC(C#CCN1CCOCC1)(CC)OCCC#N
inactive: growth inhibition [1] -6.57% | growth inhibition [2] -3.89% | viability increase [3] -0.51% | viability [4] 97% | viability [5] 95.9% | inhibition [6] 1.35% | RAM network inhibition [7] 0.88%

CCSCCOC(=O)C1=C(C)N(C)C(=O)NC1c1cc(OC)ccc1OC (stereo not drawn)
inactive: growth inhibition [1] 0.26% | growth inhibition [2] -2.77% | viability increase [3] 1.05% | viability [4] 94.2% | viability [5] 93.8% | inhibition [6] 0.645% | RAM network inhibition [7] 2.69%

O=C(Cc1cc(=O)[nH]c(=O)[nH]1)NCCN1CCOCC1
inactive: growth inhibition [1] 4.2% | growth inhibition [2] 10.4% | viability increase [3] 1.08% | viability [4] 102% | viability [5] 98.6% | inhibition [6] 0.35% | RAM network inhibition [7] 5.04%

Cn1c(=O)oc2cc(S(=O)(=O)NC(Cc3ccccc3)C(=O)N3CCCCC3)ccc21 (stereo not drawn)
inactive: growth inhibition [1] -6.13% | growth inhibition [2] -11.9% | viability increase [3] -2.55% | viability [4] 109% | viability [5] 98.6% | inhibition [6] 2.8% | RAM network inhibition [7] 2.02%

C=CCN1C(=Nc2ccccc2)SC/C1=C\C(=O)OC
inactive: growth inhibition [1] -14.6% | growth inhibition [2] -4.42% | viability increase [3] -2.34% | viability [4] 89% | viability [5] 89.8% | inhibition [6] 0.81% | RAM network inhibition [7] 6.77%

O=C(Nc1nc(-c2cc3ccccc3oc2=O)cs1)c1ccco1
inactive: growth inhibition [1] -17.5% | growth inhibition [2] -10.9% | viability increase [3] -1.98% | viability [4] 102% | viability [5] 100% | inhibition [6] 1.57% | RAM network inhibition [7] 3.32%

O=C(CSc1ncccn1)NCCc1ccccc1
inactive: growth inhibition [1] -4.5% | growth inhibition [2] 2.61% | viability increase [3] -1.26% | viability [4] 96% | viability [5] 97.2% | inhibition [6] 2.3% | RAM network inhibition [7] 2.5%

O=C(O)CCc1nnc2n(Cc3ccc(F)cc3)c(=O)c3ccccc3n12
inactive: growth inhibition [1] -4.64% | growth inhibition [2] 5.36% | viability increase [3] -0.62% | viability [4] 99.2% | viability [5] 90.8% | inhibition [6] 1.04% | RAM network inhibition [7] 1.56%

CN(C)CCCCCNCCCNC(=O)/C=N\O
inactive: growth inhibition [1] -2.17% | growth inhibition [2] 3.62% | viability increase [3] 0.12% | viability [4] 98.3% | viability [5] 103% | inhibition [6] 3.2% | RAM network inhibition [7] 1.4%

Cc1n[nH]c(=O)nc1NCc1ccccc1
inactive: growth inhibition [1] -8.25% | growth inhibition [2] -29% | viability increase [3] -0.55% | viability [4] 95% | viability [5] 93.9% | inhibition [6] 1.48% | RAM network inhibition [7] 0.91%

O=C(Cn1ncc2c(=O)oc3ccccc3c21)NCC1COc2ccccc2O1 (stereo not drawn)
inactive: growth inhibition [1] 4.09% | growth inhibition [2] -10.9% | viability increase [3] -1.36% | viability [4] 103% | viability [5] 98.2% | inhibition [6] 2.72% | RAM network inhibition [7] 3.56%

CCCn1c(C(O)c2ccc(OCC)cc2)nc2ccccc21 (stereo not drawn)
inactive: growth inhibition [1] -8.12% | growth inhibition [2] -1.57% | viability increase [3] -3.93% | viability [4] 94.9% | viability [5] 82.3% | inhibition [6] 1.36% | RAM network inhibition [7] -1.01%

Cc1ccc(C(=O)CSc2nnc(-c3cccs3)n2C)o1
inactive: growth inhibition [1] 1.85% | growth inhibition [2] 28.1% | viability increase [3] -3.5% | viability [4] 108% | viability [5] 108% | inhibition [6] 0.5% | RAM network inhibition [7] 3.7%

CCOC(=O)C1CCN(C(c2cccs2)c2sc3nc(C)nn3c2O)CC1 (stereo not drawn)
inactive: growth inhibition [1] -2.81% | growth inhibition [2] -7.96% | viability increase [3] -0.58% | viability [4] 105% | viability [5] 99.3% | inhibition [6] 0.905% | RAM network inhibition [7] 3.86%
